Source: ChEMBL document CHEMBL3612017, “Rigidified A3 Adenosine Receptor Agonists: 1-Deazaadenine Modification Maintains High in Vivo Efficacy” (ACS Med Chem Lett, 2015)
pKi: −log10 of the molar value.

Legend:
[1] = target: T1, Adenosine receptor A1 (Homo sapiens) (UniProt P30542); experiment: Displacement of [3H]N6-R-phenylisopropyladenosine from human adenosine A1 receptor expressed in CHO cell membranes at 10 uM
T1 sequence (whole entry): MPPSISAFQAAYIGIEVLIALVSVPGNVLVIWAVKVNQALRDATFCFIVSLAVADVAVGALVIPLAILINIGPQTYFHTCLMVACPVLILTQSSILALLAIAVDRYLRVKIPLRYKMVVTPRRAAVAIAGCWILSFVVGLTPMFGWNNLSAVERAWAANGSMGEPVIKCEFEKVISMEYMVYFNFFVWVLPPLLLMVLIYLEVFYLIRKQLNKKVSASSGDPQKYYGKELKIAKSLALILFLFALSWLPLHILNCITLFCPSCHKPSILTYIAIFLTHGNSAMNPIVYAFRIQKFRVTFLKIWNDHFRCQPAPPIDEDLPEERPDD
Summary of the method: (§1)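 Radioligand binding at the human receptor subtypes. Nonspecific binding was defined with adenosine 5′-N-ethyluronamide (10 μM). Ki values came from displacement curves, mean ± SEM, n = 3 unless noted. Single-point data were expressed as % inhibition of binding at 10 μM.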

[2] = target: Adenosine receptor A2a (Homo sapiens) (UniProt P29274); experiment: Displacement of [3H]2-[p-(2-carboxyethyl)phenyl-ethylamino]-5'-Nethylcarboxamidoadenosine from human adenosine A2A receptor expressed in HEK293 cell membranes at 10 uM; summary of the method: as §1
Adenosine receptor A2a (Homo sapiens), sequence (P29274 whole entry): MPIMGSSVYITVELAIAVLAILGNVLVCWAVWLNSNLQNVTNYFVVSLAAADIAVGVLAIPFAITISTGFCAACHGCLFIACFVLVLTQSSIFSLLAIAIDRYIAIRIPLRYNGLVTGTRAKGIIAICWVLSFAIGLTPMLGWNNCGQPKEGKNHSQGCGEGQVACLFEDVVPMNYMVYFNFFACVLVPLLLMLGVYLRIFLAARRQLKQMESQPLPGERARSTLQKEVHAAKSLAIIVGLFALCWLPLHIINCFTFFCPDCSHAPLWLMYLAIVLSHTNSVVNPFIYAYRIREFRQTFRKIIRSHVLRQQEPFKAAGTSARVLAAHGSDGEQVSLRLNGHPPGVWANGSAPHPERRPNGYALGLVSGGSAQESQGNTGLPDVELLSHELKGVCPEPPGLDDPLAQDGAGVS

[3] = test system: Mus musculus; experiment: Analgesic activity in mouse chronic constriction injury model of neuropathic pain assessed as protection of ipsilateral hind paw mechanoallodynia of sciatic nerve at 0.3 to 30 umol/kg administered through oral gavage at point of peak pain on day 7 measured at 3 hrs; assay type: functional
Summary of the method: (§2)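 Mice had sciatic nerve chronic constriction injury. Compound was given by oral gavage on day 7, at peak pain. Mechanoallodynia was scored on the ipsilateral and contralateral hind paws at the 1 h and 3 h time points, as % protection. n = 4 per group, some n = 3.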

[4] = test system: Mus musculus; experiment: Effect on contralateral side hind paw in mouse chronic constriction injury model of neuropathic pain at 0.3 to 30 umol/kg administered through oral gavage at point of peak pain on day 7; assay type: ADME, organism-based; settings: in vivo; summary of the method: as §2
[5] = test system: Mus musculus; experiment: Analgesic activity in mouse chronic constriction injury model of neuropathic pain assessed as time of peak protection at 0.3 to 30 umol/kg administered through oral gavage at point of peak pain on day 7; assay type: functional; summary of the method: as §2
[6] = test system: Mus musculus; experiment: Analgesic activity in mouse chronic constriction injury model of neuropathic pain assessed as protection of ipsilateral hind paw mechanoallodynia of sciatic nerve at 0.3 to 30 umol/kg administered through oral gavage at point of peak pain on day 7 relative to control measured at 1 hr; assay type: functional; summary of the method: as §2
[7] = target: T2, Adenosine receptor A3 (Homo sapiens, UniProt P0DMS8); experiment: Displacement of [125I]N6-(4-amino-3-iodobenzyl)adenosine-5'-N-methyluronamide from human adenosine A3 receptor expressed in CHO cell membranes
T2 sequence (P0DMS8 whole entry): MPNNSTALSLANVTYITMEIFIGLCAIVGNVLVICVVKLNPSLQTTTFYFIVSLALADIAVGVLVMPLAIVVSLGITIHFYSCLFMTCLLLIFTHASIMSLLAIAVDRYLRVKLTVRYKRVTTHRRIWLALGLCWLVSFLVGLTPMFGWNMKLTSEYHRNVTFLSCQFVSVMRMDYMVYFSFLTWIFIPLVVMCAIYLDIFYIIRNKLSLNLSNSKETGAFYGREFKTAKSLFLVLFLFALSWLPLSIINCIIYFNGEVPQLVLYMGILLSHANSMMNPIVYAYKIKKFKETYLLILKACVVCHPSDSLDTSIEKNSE

[8] = target: T3, Adenosine receptor A3 (Canis lupus familiaris, UniProt Q28309); experiment: Binding affinity to canine adenosine A3 receptor expressed in HEK293 cell membranes
T3 sequence (Q28309 whole entry): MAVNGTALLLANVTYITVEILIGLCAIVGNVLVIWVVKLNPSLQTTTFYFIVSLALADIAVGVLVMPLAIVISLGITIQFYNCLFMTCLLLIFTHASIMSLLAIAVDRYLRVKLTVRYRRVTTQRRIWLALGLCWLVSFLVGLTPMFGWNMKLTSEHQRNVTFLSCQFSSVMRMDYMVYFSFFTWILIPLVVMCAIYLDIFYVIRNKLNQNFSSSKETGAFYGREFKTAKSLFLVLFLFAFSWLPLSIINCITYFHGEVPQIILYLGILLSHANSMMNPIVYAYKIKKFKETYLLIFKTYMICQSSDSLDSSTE
Summary of the method: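 Radioligand binding used membranes of HEK293 cells expressing the mouse or the canine A3 receptor. Affinities were given as Ki in nM, mean ± SEM, n = 3.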

[9] = target: T4, Adenosine receptor A3 (Mus musculus, UniProt Q61618); experiment: Binding affinity to mouse adenosine A3 receptor expressed in HEK293 cell membranes
T4 sequence (Q61618 whole entry): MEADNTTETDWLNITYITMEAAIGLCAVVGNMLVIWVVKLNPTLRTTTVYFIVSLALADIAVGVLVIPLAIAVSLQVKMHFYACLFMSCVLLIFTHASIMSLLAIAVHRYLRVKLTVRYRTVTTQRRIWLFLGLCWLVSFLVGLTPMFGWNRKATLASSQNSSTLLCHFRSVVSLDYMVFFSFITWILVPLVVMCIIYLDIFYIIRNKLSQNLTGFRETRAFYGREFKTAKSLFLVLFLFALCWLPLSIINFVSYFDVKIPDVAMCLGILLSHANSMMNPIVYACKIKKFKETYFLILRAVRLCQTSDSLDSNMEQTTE
Summary of the method: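 Radioligand binding used membranes of HEK293 cells expressing the mouse or the canine A3 receptor.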

[10] = test system: Mus musculus; experiment: Analgesic activity in mouse chronic constriction injury model of neuropathic pain assessed as protection of ipsilateral hind paw mechanoallodynia of sciatic nerve at 0.3 to 30 umol/kg administered through oral gavage at point of peak pain on day 7; assay type: functional; settings: 168 h; summary of the method: as §2
[11] = target: T5, Adenosine receptor A2b (Homo sapiens) (UniProt P29275); experiment: Displacement of [3H]MRS1754 from human adenosine A2B receptor expressed in HEK293 cell membranes at 10 uM
T5 sequence (whole entry): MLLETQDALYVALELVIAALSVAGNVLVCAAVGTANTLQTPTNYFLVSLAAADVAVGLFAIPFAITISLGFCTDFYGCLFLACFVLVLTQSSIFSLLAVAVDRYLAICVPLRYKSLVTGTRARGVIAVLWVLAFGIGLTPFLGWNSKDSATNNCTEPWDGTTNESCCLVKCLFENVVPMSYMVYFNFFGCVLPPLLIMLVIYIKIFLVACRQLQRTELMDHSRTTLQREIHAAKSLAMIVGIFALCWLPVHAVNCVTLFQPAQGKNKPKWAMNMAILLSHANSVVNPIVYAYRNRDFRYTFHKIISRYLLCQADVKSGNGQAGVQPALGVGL

[12] = target: 5-hydroxytryptamine receptor 2B (Homo sapiens, UniProt P41595); experiment: Binding affinity to 5HT2B receptor (unknown origin)
5-hydroxytryptamine receptor 2B, sequence (P41595 whole entry): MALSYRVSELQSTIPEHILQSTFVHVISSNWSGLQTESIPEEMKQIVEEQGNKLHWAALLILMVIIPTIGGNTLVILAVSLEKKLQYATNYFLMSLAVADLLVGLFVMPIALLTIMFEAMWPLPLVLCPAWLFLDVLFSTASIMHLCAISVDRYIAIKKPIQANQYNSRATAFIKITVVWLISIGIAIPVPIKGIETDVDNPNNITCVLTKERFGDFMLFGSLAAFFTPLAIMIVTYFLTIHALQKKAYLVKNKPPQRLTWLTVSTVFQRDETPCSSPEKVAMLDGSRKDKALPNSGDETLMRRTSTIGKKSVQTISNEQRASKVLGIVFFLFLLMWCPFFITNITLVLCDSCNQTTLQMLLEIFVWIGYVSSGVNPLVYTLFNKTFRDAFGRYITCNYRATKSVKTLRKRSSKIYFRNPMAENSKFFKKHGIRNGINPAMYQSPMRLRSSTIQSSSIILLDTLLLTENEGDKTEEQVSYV

[13] = target: T6, Adenosine receptor A1 (Homo sapiens, UniProt P30542); experiment: Displacement of [3H]N6-R-phenylisopropyladenosine from human adenosine A1 receptor expressed in CHO cell membranes; summary of the method: as §1
T6 sequence (P30542 whole entry): T1 sequence (whole entry)

[14] = Aqueous solubility of the compound; assay type: physicochemical; settings: buffer

| SMILES | inhibition [1] | inhibition [2] | Activity [3] | Activity [4] | Time [5] | Emax [6] | pKi [7] | pKi ([8]; read-out: Ki) | pKi [9] | pKi [8] | ED50 [10] | inhibition [11] | Ki [12] | pKi [13] | solubility [14] |
| --- | --- | --- | --- | --- | --- | --- | --- | --- | --- | --- | --- | --- | --- | --- | --- |
| CNC(=O)[C@@]12C[C@@H]1[C@@H](n1cnc3c(NC4CC4)nc(C#Cc4ccc(Cl)s4)nc31)[C@H](O)[C@@H]2O | 47% | 44% | 36% | Non-toxic | 1 h | 76% | 9.00 | – | – | – | – | – | – | – | – |
| CCCCNc1nc(C#Cc2ccc(Cl)s2)nc2c1ncn2[C@H]1[C@H](O)[C@H](O)[C@]2(C(=O)NC)C[C@H]12 | 6% | 0% | 24% | Non-toxic | 1 h | 68% | 8.54 | – | – | – | – | – | – | – | – |
| CNC(=O)[C@@]12C[C@@H]1[C@@H](n1cnc3c(NC)cc(C#Cc4ccc(Cl)s4)nc31)[C@H](O)[C@@H]2O | 15% | 8% | 80% | Non-toxic | 1 h | 91% | 8.52 | 7.12 | 7.51 | – | – | – | – | – | – |
| CNC(=O)[C@@]12C[C@@H]1[C@@H](n1cnc3c(NC)nc(C#Cc4ccc(Cl)s4)nc31)[C@H](O)[C@@H]2O | – | – | 46% | Non-toxic | 1 h | 93% | – | – | – | 8.07 | 0.73 µmol/kg | – | – | – | – |
| CCCNc1cc(-n2cc(-c3ccc(Cl)s3)nn2)nc2c1ncn2[C@H]1[C@H](O)[C@H](O)[C@]2(C(=O)NC)C[C@H]12 | 44% | 4% | – | – | – | – | 6.96 | – | – | – | – | – | – | – | – |
| CCCNc1nc(C#Cc2ccc(Cl)s2)nc2c1ncn2[C@H]1[C@H](O)[C@H](O)[C@]2(C(=O)NC)C[C@H]12 | 22% | 34% | 93% | Non-toxic | 1 h | 95% | 8.96 | 8.24 | 8.17 | – | – | 34% | Not Active | – | – |
| CNC(=O)[C@@]12C[C@@H]1[C@@H](n1cnc3c(NCC4CC4)nc(-n4cc(-c5ccc(Cl)s5)nn4)nc31)[C@H](O)[C@@H]2O | – | 44% | – | – | – | – | 8.03 | – | – | – | – | – | – | 5.87 | – |
| CCNc1nc(C#Cc2ccc(Cl)s2)nc2c1ncn2[C@H]1[C@H](O)[C@H](O)[C@]2(C(=O)NC)C[C@H]12 | 28% | 12% | 87% | Non-toxic | 1 h | 98% | 8.42 | 8.82 | 7.57 | – | 0.9 µmol/kg | – | – | – | – |
| CCCNc1cc(C#Cc2ccc(Cl)s2)nc2c1ncn2[C@H]1[C@H](O)[C@H](O)[C@]2(C(=O)NC)C[C@H]12 | – | 11% | – | – | – | – | 7.42 | – | – | – | – | – | – | 5.61 | – |
| CNC(=O)[C@@]12C[C@@H]1[C@@H](n1cnc3c(NC4CC4)cc(C#Cc4ccc(Cl)s4)nc31)[C@H](O)[C@@H]2O | 26% | 11% | – | – | – | – | 8.00 | – | – | – | – | – | – | – | – |
| CNC(=O)[C@@]12C[C@@H]1[C@@H](n1cnc3c(NC4CCC4)nc(C#Cc4ccc(Cl)s4)nc31)[C@H](O)[C@@H]2O | 39% | 34% | 95% | Non-toxic | 1 h | 97% | 8.35 | – | – | – | – | – | – | – | – |
| CNC(=O)[C@@]12C[C@@H]1[C@@H](n1cnc3c(NCC4CC4)nc(C#Cc4ccc(Cl)s4)nc31)[C@H](O)[C@@H]2O | 24% | 3% | 85% | Non-toxic | 1 h | 94% | 8.10 | – | – | – | – | – | – | – | – |
| CNC(=O)[C@@]12C[C@@H]1[C@@H](n1cnc3c(NCC4CCC4)nc(-n4cc(-c5ccc(Cl)s5)nn4)nc31)[C@H](O)[C@@H]2O | – | 42% | – | – | – | – | 7.68 | – | – | – | – | – | – | 6.15 | Insoluble |
| CNC(=O)[C@@]12C[C@@H]1[C@@H](n1cnc3c(NCC4CCC4)nc(C#Cc4ccc(Cl)s4)nc31)[C@H](O)[C@@H]2O | 34% | 5% | 90% | Non-toxic | 1 h | 98% | 7.82 | – | – | – | – | – | – | – | – |
| CNC(=O)[C@@]12C[C@@H]1[C@@H](n1cnc3c(NC(C)C)nc(C#Cc4ccc(Cl)s4)nc31)[C@H](O)[C@@H]2O | 26% | 17% | 39% | Non-toxic | 1 h | 88% | 8.54 | – | – | – | – | – | – | – | – |
